From ChEMBL document CHEMBL4513216, “Probing the Open Global Health Chemical Diversity Library for Multistage-Active Starting Points for Next-Generation Antimalarials” (ACS Infect Dis, 2020)

Assay: Toxicity liver stage against HepG2, at 10uM
Format: cell-based
Set-up: test concentration 10 uM, cell line HepG2-A16-CD81EGFP
Settings: human, HepG2-A16-CD81EGFP cells; read-out: INHIBITION
Summary of the method: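 Uninfected HepG2-A16-CD81EGFP cells, 3 × 10^3 per well, 1536-well, plated on prespotted compound at 10 μM final, parasite-free screening media added to match infected plates; puromycin 10 μM positive, DMSO 0.5% negative; run in parallel with 48 h PbLuc assay at 37 °C, 5% CO2; viability by CellTiter-Glo luminescence, normalized to controls.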

| SMILES | cytotoxicity at 10 µM [%] |
| --- | --- |
| O=C(CC1CCCC1)NCCS(=O)(=O)N1CCN(c2ccccc2)CC1 | -4.07 |
| CN(c1cccnn1)C1CCN(C(=O)c2n[nH]c3c2CCC3)CC1 | 6.96 |
| O=C(N[C@@H]1CNCCC[C@H]1O)c1ccc(OCCN2CCOCC2)cc1 | 3.11 |
| Cn1cncc1-c1nnc([C@H]2CCN(CC3CCCCC3)C2)o1 | -4.65 |
| CC[C@H]1CN(C(=O)C2CC2)CC[C@H]1CC(=O)NCCN1CCOCC1 | -7.3 |
| Cc1ccc(Oc2ncccc2C(=O)N(C)CC2OCCO2)c(C)c1 | 3.54 |
| COc1ccc(C(=O)Nc2ccccc2C(C)C)c(OC)n1 | 3.66 |
| O=C(CC1CCCC1)N1CCN2C[C@@H](CO)[C@H](c3ccccc3)[C@H]2C1 | -4.73 |
| COc1cccc(C(=O)NCC2CCN(C(=O)c3ccoc3)CC2)c1 | 15.9 |
| CCS(=O)(=O)CCNC(=O)c1cc2n(n1)CCCO2 | -8.81 |
| C[C@H]1C[C@H]2CN(C(=O)C3=CCCCC3)CC[C@H]2O1 | 4.76 |
| CN(C)C(=O)NCc1nnc2n1CCN(Cc1ccsc1)C2 | 8.31 |
| COCCN1CCC2(COCc3c(C)nc(N(C)C)nc32)C1 (stereo unspecified) | -132 |
| CC(=O)N1[C@H](Cn2cncn2)C[C@@H]2CN(Cc3nccs3)CC[C@@H]21 | 10 |
| CCN1C(=O)C[C@@H]2[C@@H]1CCN2S(=O)(=O)Cc1ccc(C)cc1 | -6.22 |
| CNC(=O)c1cc2c(nc1NCC1CC1)CCN(c1ncccn1)CC2 | 0.283 |
| Cc1cccc(CN2CC[C@@H]3[C@@H]2CCN3C(=O)c2cnoc2C)n1 | -21.1 |
| CS(=O)(=O)NC[C@]12COC[C@H]1CN(C(=O)Cc1ccccc1F)C2 | -2.57 |
| Cn1cc(Br)c(C(=O)NCCCn2cc(Br)cn2)n1 | -6.4 |
| Cc1c(-c2cc(C(F)F)nc3sc(C(N)=O)c(N)c23)cnn1C | 10.1 |
| COc1c(CC2CC(C(=O)O)=NO2)c(Br)c2c(c1OC)OCO2 (stereo unspecified) | 6.36 |
| CCC(=O)Nc1nnc(CCOc2ccccc2)s1 | 7.16 |
| OCc1n[nH]c(-c2ccc(F)cc2)n1 | -4.64 |

| SMILES | cytotoxicity at 10 µM [%] |
| --- | --- |
| Cc1sc(C(=O)NC(C)C)cc1S(=O)(=O)N(C)C | -7.84 |
| Cc1cncnc1C1CCN(CC(N)=O)CC1 | -6.84 |
| CC(C)CC(=O)N1CCC(c2nnc3n2CCCCC3)CC1 | -28 |
| Cc1ccnc(C2CCCN2C(=O)CN(C)C)n1 (stereo unspecified) | -19.1 |
| Cc1cc2c(=O)n3c(nc2s1)CCN(C(=O)c1ccnn1C)CC3 | -4.08 |
| CCc1nnc2n1CCN(C(=O)C1CCC(n3cccc3)CC1)C2 (stereo unspecified) | -1.5 |
| COc1ccccc1N1CCN(C(=O)c2ccoc2)CC1 | 11.5 |
| Cc1cc(F)ccc1N1CCCC(NS(=O)(=O)CCCF)C1=O (stereo unspecified) | -3.14 |
| O=C(c1cnc(-c2ccccc2)nc1)N1CCOC2(CCCC2)C1 | -1.39 |
| Cc1noc(C)c1NC(=O)Cn1cc(Br)ccc1=O | 8.99 |
| CN(CC(=O)NCc1cc2ccccc2o1)S(C)(=O)=O | 4.59 |
| CCN(Cc1ccc(C#N)cc1F)C(=O)C(C)(C)C | 5.73 |
| Cc1cc(NCc2cn(C)nc2-c2cccnc2)n(C)n1 | 12 |
| Cc1c(NC(=O)NC(C)CCO)cccc1OC1CCCC1 (stereo unspecified) | -7.18 |
| NC(=O)c1cn[nH]c1NC(=O)c1ccc2c(c1)OCO2 | 1.03 |
| O=C(COC1CCCC1)NCc1ccc(O)c(F)c1 | -2.43 |
| NC(=O)C1CCN(CCCc2ccc(C(F)(F)F)cc2)CC1 | -0.85 |
| Cn1nc2c(cc1=O)CN(CCCOc1ccc(C#N)cc1)CC2 | 22.9 |
| Cc1noc(NCc2ccc(F)cc2F)n1 | -4.49 |
| CCN(CC)c1ccc(CNC(=O)c2ccccn2)cn1 | 10.8 |
| CC(Cc1c(F)cccc1F)NC(=O)CN(CC(N)=O)C(C)C (stereo unspecified) | -10.5 |
| c1nc(N2CCCC(Cn3cncn3)C2)c2ccsc2n1 (stereo unspecified) | 5.68 |
| Cc1ccc(OCCNc2cccc(C(=O)N3CCOCC3)c2)cc1 | 4.14 |

| SMILES | cytotoxicity at 10 µM [%] |
| --- | --- |
| COC(=O)[C@H](C)NC(=O)Cc1c(C)nc2c(c1C)c(=O)[nH]n2C | 10.7 |
| CCn1cnnc1C1CCN(C(=O)c2cnn(C(C)(C)C)c2)CC1 | 4.78 |
| CC(C)(O)CSCCNC(=O)c1ccc(F)cc1Cl | -10.9 |
| Clc1cncc(NCc2cccc(COC3CCOCC3)c2)n1 | 14.6 |
| Cc1ccccc1C(C)(C)CNC(=O)CCSc1nnnn1C | 6.51 |
| Cc1nc(O)ccc1C(=O)NCc1ncoc1C | 5.68 |
| Cc1[nH]ccc1C(=O)NCc1ncoc1C | -2.45 |
| COc1ccc(CSc2nnc(N)n2C2CC2)cc1F | 5.11 |
| CC(c1ccc(-n2cncn2)cc1)N(C)Cc1ccccn1 (stereo unspecified) | 8.86 |
| Cc1cccc(N2CCN(C(=O)CCc3ccsc3)C(C)C2)n1 (stereo unspecified) | 18.4 |
| CCOc1ccnc(N2CCN(C(=O)CCc3ccncc3)CC2)n1 | -0.662 |
| CCc1nc(CCNC(=O)NC2CC2)sc1C | -14.4 |
| O=C(NC1(c2nnn(CCO)n2)CCCC1)c1ccccc1 | 14.8 |
| c1coc(-c2noc(CN3CCC(c4ccn[nH]4)CC3)n2)c1 | -8.19 |
| COc1ccnc(N2CCN(C(=O)c3csc(C4CC4)n3)CC2)n1 | 4.85 |
| COc1ccc(F)cc1C(C)NC(=O)c1nnc(C)s1 (stereo unspecified) | -0.213 |
| CN(C)S(=O)(=O)N1CCN(c2nccc(C(F)(F)F)n2)CC1 | -7.04 |
| Cc1cc(C)n(CCCNC(=O)C(C)NC(=O)c2ccccc2Cl)n1 (stereo unspecified) | -0.136 |
| O=C(c1ccc[nH]1)N1CCCn2c(nnc2Cn2cccn2)C1 | 8.06 |
| COCC1CN(C(=O)c2ccco2)Cc2nccn2C1 (stereo unspecified) | -107 |
| CCOC[C@@H]1CC[C@H]2[C@H](CCN2S(=O)(=O)c2ccc(F)cc2)O1 | 1.39 |
| CN1C(=O)CC(c2cnn(C)c2)C12CCN(C(=O)C1CC=CC1)CC2 (stereo unspecified) | 5.84 |
| CC(C)NC(=O)N1CC(=O)c2sc(NC3CCCCC3)nc2C1 | -7.91 |

| SMILES | cytotoxicity at 10 µM [%] |
| --- | --- |
| COc1cccc(CN(C)C(C)c2ccon2)c1OCCn1ccnc1 (stereo unspecified) | -5.17 |
| O=C(c1csc2nc(-c3ccc(Cl)cc3)cn12)N1CCCC(CO)C1 (stereo unspecified) | 2.2 |
| COCCn1cnnc1CCn1ccnc1-c1ccccc1Cl | -8.25 |
| CCc1nc(C)c([C@H]2CN(C)C[C@@H]2C(=O)NCc2ccccn2)[nH]1 | 2.77 |
| COc1ccc(C2(C(=O)N3C[C@@H](C(=O)O)[C@H](C(C)C)C3)CC2)cc1 | -8.36 |
| COc1ccc(-c2ccc(C(=O)N3CCC[C@@H]3CO)o2)cc1 | 7.44 |
| O=C(NCc1c[nH]c(=O)[nH]c1=O)C1CCOc2ccccc2C1 (stereo unspecified) | -3.03 |
| OCC(O)CN1CCc2onc(-c3ccc(C(F)(F)F)cc3)c2C1 (stereo unspecified) | -3.24 |
| Cc1nonc1C1CCCN1C(=O)c1cn2ccsc2n1 (stereo unspecified) | 9.59 |
| COCCc1nc(CN2CC(C)(c3ccccc3)CCC2=O)no1 (stereo unspecified) | -3.07 |
| N#Cc1cccnc1N1CCCC(CO)(Cc2ccccc2F)C1 (stereo unspecified) | 4.01 |
| CN1CCN(C(=O)c2cccc(S(=O)(=O)NCC3(C)COC3)c2)CC1 | -14.1 |
| Cc1cc(CNC(=O)c2cn(CCC3CCCCN3)nn2)on1 (stereo unspecified) | -7.19 |
| CCn1cnnc1CN(C)c1nccc(C2CCCC2)n1 | 0.998 |
| O=C(NCc1cnn2ccccc12)NC1CCCC1 | -2.91 |
| Cc1nn(C2CCCCC2)c2nc(C(C)(C)CN3CCOCC3)[nH]c12 | -3.64 |
| O=C(CSc1ccncc1)N1CCC2(CC1)c1ccccc1CC2O (stereo unspecified) | -2.36 |
| Cc1cccc(N2CCC3(CCCN3Cc3c(C)nn(C)c3C)CC2)n1 | -8.35 |
| O=C(O)c1cccc(C2CCCN(S(=O)(=O)N3CCOCC3)C2)c1 (stereo unspecified) | 9.45 |
| CCCn1nc(C)c(CNC(=O)C2COc3c(cccc3OC)C2)c1C (stereo unspecified) | -11.8 |
| COc1nc(C)c(C(=O)N(C)Cc2nc(-c3ccccn3)no2)s1 | -8.44 |
| Cc1cc(C[C@@H]2COC[C@@H]2NC(=O)CN2CCCN(C)CC2)on1 | -15 |
| O=C(c1ccccc1-c1ccccc1)N1CCOC2(CNCCOC2)C1 (stereo unspecified) | -16.2 |

| SMILES | cytotoxicity at 10 µM [%] |
| --- | --- |
| O=C(CSCC1CC1)N1CCCC(c2nccn2Cc2ccncc2)C1 (stereo unspecified) | -13.3 |
| Cc1ccc(C2CCCN2S(=O)(=O)N(C)CCc2ccccn2)o1 (stereo unspecified) | -5.31 |
| Cc1cc(C)n(CCC(=O)N2CCC(Nc3cccnn3)CC2)n1 | -6.36 |
| CS(=O)(=O)Cc1ccc(C(=O)NC2CCc3nccn3C2)o1 (stereo unspecified) | -8.77 |
| O=C(NCCCn1cncn1)N1CCC(N2CCCCC2)CC1 | -7.01 |
| O=C(CSc1ccc(F)cc1F)NS(=O)(=O)c1ccc2c(c1)OCCO2 | -10.7 |
| Cc1cc(NC(=O)NCC(C)N2CCOCC2)n(C)n1 (stereo unspecified) | -18.3 |
| O=C(c1ccn(-c2ccc(F)cc2)n1)N1CCCC(n2ccnc2)C1 (stereo unspecified) | -16.3 |
| Cc1ccc(OCCC(=O)N2CCC(c3nncn3C)CC2)c(C)c1 | -6.27 |
| COCCOc1ccc(NC(=O)N2CCCC2c2cccs2)cn1 (stereo unspecified) | -3.17 |
| COCC(c1cccc(C(F)(F)F)c1)N(C)C(=O)c1cc(C)n[nH]1 (stereo unspecified) | -14.1 |
| CN1CC2(CCN(Cc3cccnc3)CC2)c2cccc(F)c21 | 10.7 |
| COCCC(=O)N1CCn2cc(CN3CCN(C)CC3)nc2C1 | -3.13 |
| CC(C)OCCCN(Cc1ccncc1)Cc1cc(F)ccc1F | -29.2 |
| OC(CN1CCN(Cc2cccc(F)c2)CC1)C1CC1 (stereo unspecified) | -2.45 |
| Fc1cnc(N2CCCn3c(CN4CCOCC4)nnc3C2)nc1 | -138 |
| COCCN1C[C@@H]2CCCO[C@@H]2[C@H](NC(=O)c2cnccn2)C1 | 0.766 |
| Cc1csc(NC(=O)[C@@H]2C[C@H]3[C@H](CCN3c3ncccn3)O2)n1 | -13.8 |
| O=C(c1ccccn1)N1C[C@H]2CC[C@@H](C1)N(C(=O)CCc1ccsc1)C2 | -12.7 |
